Measured values collected from several papers.
Each line is one published result; the experiments were not run side by side.
Target: Inhibitor of nuclear factor kappa-B kinase subunit epsilon (IKBKE, Homo sapiens, UniProt Q14164)
One construct used (Q14164 1-716): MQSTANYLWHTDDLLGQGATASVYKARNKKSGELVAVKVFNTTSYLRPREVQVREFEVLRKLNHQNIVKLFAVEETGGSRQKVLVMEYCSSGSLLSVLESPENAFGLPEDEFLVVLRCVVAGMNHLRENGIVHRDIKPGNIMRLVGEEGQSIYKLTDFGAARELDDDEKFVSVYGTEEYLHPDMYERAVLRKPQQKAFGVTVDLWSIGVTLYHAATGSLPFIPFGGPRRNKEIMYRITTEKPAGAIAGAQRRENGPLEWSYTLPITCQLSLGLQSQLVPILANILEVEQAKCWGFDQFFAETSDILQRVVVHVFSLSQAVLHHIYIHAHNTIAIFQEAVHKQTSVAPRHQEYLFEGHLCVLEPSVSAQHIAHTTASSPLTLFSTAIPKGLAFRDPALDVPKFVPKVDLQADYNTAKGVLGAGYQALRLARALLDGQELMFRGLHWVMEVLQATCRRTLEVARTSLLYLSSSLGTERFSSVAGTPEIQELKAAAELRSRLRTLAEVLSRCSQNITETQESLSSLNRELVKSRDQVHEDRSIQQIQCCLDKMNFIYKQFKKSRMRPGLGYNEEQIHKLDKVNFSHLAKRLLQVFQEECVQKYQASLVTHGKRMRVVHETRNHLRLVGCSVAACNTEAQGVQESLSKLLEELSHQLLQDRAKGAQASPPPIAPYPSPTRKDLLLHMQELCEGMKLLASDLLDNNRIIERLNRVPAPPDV

With `CN1CCN(c2ccc3nc(-c4c(N)c5c(F)cccc5[nH]c4=O)[nH]c3c2)CC1` the activity vs control was 42.9% (enzyme activity, inhibitor; 0.5 µM).
The activity vs control of `Cc1cc(NC(=O)c2cccc3cc(-c4cccc5[nH]nc(N)c45)ccc23)ccc1F` is reported as 111% (enzyme activity, inhibitor; 0.1 µM).
`CCOc1cc(-c2nncn2C)ccc1Nc1ncc2cc(C)nc(NCC(C)(C)C)c2n1` gave an inhibition of < 15% (enzyme activity, inhibitor, FRET; 1 µM).
`Cc1nn(CC(F)(F)F)cc1Nc1ncc(Br)c(NCc2ccc(S(N)(=O)=O)cc2)n1` gave a remaining activity of 23% (enzyme activity, inhibitor, radiometric; 1 µM).
`Nc1c(C(=O)NCc2ccc(C(=O)NCCCC3CCCCC3)cc2)cnn1-c1ccccc1` gave a remaining binding of 100% (cell-free assay, competition with immobilised ligand; 0.1 µM).
For `NS(=O)(=O)c1ccc(CNc2nc(Nc3cccc(CN4CCOCC4)c3)ncc2C2CC2)cc1`, the remaining activity was 43% (enzyme activity, inhibitor, radiometric; 1 µM).
The remaining signal of `N#CCCc1ccc2c(c1)-c1[nH]c3ccc([N+](=O)[O-])cc3c1CC(=O)N2` is reported as 89.2% (cell-free assay; 0.5 µM).
For `Cc1ccc(NC(=O)c2ccc(C)c(C(F)(F)F)c2)cc1C#Cc1nn(C2CCC(O)CC2)c2ncnc(N)c12` (stereo not shown), the remaining signal was 94% (cell-free assay; 10 µM).
`COc1cc(-c2cn(C3CCc4c(F)cccc4N(CC(F)(F)F)C3=O)nn2)ccc1-n1cnc(C)c1` (stereo not shown) gave a remaining binding of 100% (cell-free assay, competition with immobilised ligand; 1 µM).
The remaining signal of `COc1cc(Nc2c(C#N)cnc3cc(OCCCN4CCN(C)CC4)c(OC)cc23)c(Cl)cc1Cl` is reported as 75.4% (cell-free assay; 0.5 µM).
`CN1CCc2cc(Nc3ncc(C4CC4)c(NCCCNC(=O)C4CCC4)n3)ccc2C1` gave a remaining activity of 4% (enzyme activity, inhibitor, radiometric; 1 µM).
With `Cc1noc([C@H]2C[C@@H](c3ccc(C(F)(F)F)cc3)CN(C(=O)N3CCS(=O)(=O)C3)C2)n1` the remaining binding was 100% (cell-free assay, competition with immobilised ligand; 1 µM).
`Cc1nn(CC(F)(F)F)cc1Nc1ncc(Br)c(NCCCNC(=O)C2CCC2)n1` gave a remaining activity of 1% (enzyme activity, inhibitor, radiometric; 1 µM).
The inhibition of `COc1cc2ncnc(Nc3ccc(Oc4ccccc4)c(C)c3C)c2cc1OC` is reported as 1% (enzyme activity, inhibitor; 1 µM).
With `C[C@H](c1cccc(C#N)c1)n1cc(Cl)cc(C(N)=O)c1=N` the remaining binding was 82% (cell-free assay, competition with immobilised ligand; 1 µM).
With `COc1ccnn2ncc(-c3ccnc(N(C)C)n3)c12` the remaining binding was 94% (binding; 1 µM).
With `Cc1ccc(C(=O)NCc2ccsc2)cc1C#Cc1cn(C(C)C)c2ncnc(N)c12` the activity vs control was 104% (enzyme activity, inhibitor; 1 µM).
`COc1cc2c(N3CCN(C(=O)Nc4ccc(OC(C)C)cc4)CC3)ncnc2cc1OCCCN1CCCCC1` has a remaining signal of 96.2% (cell-free assay; 0.5 µM).
`Cc1nn(CC(F)(F)F)cc1Nc1nccc(NCCCNC(=O)C2CCC2)n1` gave a remaining activity of 63% (enzyme activity, inhibitor, radiometric; 1 µM).
The remaining binding of `C[C@@H]1CN(c2cc(-c3nn(C)c4ccc(OC5(C)CC5)cc34)ncn2)C[C@H](C)O1` is reported as 65% (cell-free assay, competition with immobilised ligand; 1 µM).
With `Cc1nn(CC(F)(F)F)cc1Nc1nccc(NCCc2cnc[nH]2)n1` the remaining activity was 83% (enzyme activity, inhibitor, radiometric; 1 µM).
With `C[C@H](NC(=O)c1cnc2n1[C@](C)(Cc1ccc(C#N)cc1)C(=O)N2c1cc(Cl)c(F)c(Cl)c1)C(=O)NC1(c2ccccn2)CC1` the remaining binding was 89% (cell-free assay, competition with immobilised ligand; 1 µM).
